Reference: ChEMBL document CHEMBL1782042, “Efficient microwave-assisted synthesis and antitumor activity of novel 4,4'-methylenebis[2-(3-aryl-4,5-dihydro-1H-pyrazol-5-yl)phenols]” (Eur J Med Chem, 2011)

How the values were obtained:
MOLT-4 = assay: Cytotoxicity against human MOLT4 cells; type: cell-based
Method in brief: (§1)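 NCI 60 human tumour cell line screen, second stage at five concentrations (100, 10, 1.0, 0.1 and 0.01 μM). Continuous drug exposure for 48 h, with cell growth estimated by sulforhodamine B protein staining. GI50 is the drug concentration giving a 50% reduction in net protein increase relative to control cells over the incubation.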

OVCAR-5 [1] = assay: Anticancer activity against human OVCAR5 cells after 48 hrs by sulforhodamine B assay; type: functional; details: OVCAR-5, 48 h
Method in brief: (§2)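 NCI 60-cell-line in vitro screen, second stage: five concentration levels (100, 10, 1.0, 0.1 and 0.01 μM) with 48 h continuous drug exposure. Cell growth was estimated by sulforhodamine B protein staining. GI50 is the drug concentration that gives a 50% reduction in net protein increase relative to control cells over the incubation.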

OVCAR-5 [2] = assay: Cytotoxicity against human OVCAR5 cells; type: cell-based; method in brief: as §1
TK-10 = assay: Anticancer activity against human TK10 cells after 48 hrs by sulforhodamine B assay; type: functional; details: TK-10, 48 h
Method in brief: (§3)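 NCI 60-cell-line screen, second stage. Five concentration levels (100, 10, 1.0, 0.1 and 0.01 μM), 48 h continuous drug exposure. Cell growth was estimated by sulforhodamine B protein staining. GI50 is the concentration giving a 50% reduction in net protein increase relative to control cells over the drug incubation. Compounds entered this stage after an earlier single-dose screen.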

OVCAR-3 [3] = assay: Anticancer activity against human OVCAR3 cells after 48 hrs by sulforhodamine B assay; type: functional; details: OVCAR-3, 48 h; method in brief: as §2
T47D = assay: Cytotoxicity against human T47D cells; type: cell-based
Method in brief: (§4)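 NCI 60 human tumour cell line screen; five concentration levels (100, 10, 1.0, 0.1 and 0.01 μM), 48 h continuous drug exposure. Cell growth estimated by sulforhodamine B (SRB) protein staining. GI50 taken as the drug concentration giving a 50% reduction in net protein increase relative to control cells over the incubation.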

SK-OV-3 = assay: Cytotoxicity against human SKOV3 cells; type: cell-based; method in brief: as §1
Hs-578T [4] = assay: Anticancer activity against human Hs578T cells after 48 hrs by sulforhodamine B assay; type: functional; method in brief: as §2
U-251 [5] = assay: Cytotoxicity against human U251 cells; type: cell-based; method in brief: as §4
OVCAR-3 [6] = assay: Cytotoxicity against human OVCAR3 cells; type: cell-based; method in brief: as §1
SF-295 = assay: Cytotoxicity against human SF295 cells; type: cell-based; method in brief: as §1
EKVX [7] = assay: Cytotoxicity against human EKVX cells; type: cell-based; method in brief: as §1
IGROV-1 = assay: Cytotoxicity against human IGROV1 cells; type: cell-based; method in brief: as §1
CCRF-CEM [8] = assay: Cytotoxicity against human CCRF-CEM cells; type: cell-based; method in brief: as §1
SK-MEL-5 [9] = assay: Cytotoxicity against human SK-MEL-5 cells; type: cell-based; method in brief: as §1
SF-268 = assay: Cytotoxicity against human SF268 cells; type: cell-based; method in brief: as §1
Malme-3M [10] = assay: Anticancer activity against human MALME-3M cells after 48 hrs by sulforhodamine B assay; type: functional; method in brief: as §2
HCT-116 [11] = assay: Cytotoxicity against human HCT116 cells; type: cell-based; method in brief: as §1
NCI-H522 = assay: Anticancer activity against human NCI-H522 cells after 48 hrs by sulforhodamine B assay; type: functional; details: NCI-H522, 48 h; method in brief: as §2
RPMI-8226 [12] = assay: Cytotoxicity against human RPMI8226 cells; type: cell-based; method in brief: as §1
HCT-15 = assay: Cytotoxicity against human HCT15 cells; type: cell-based; method in brief: as §1
RXF 393 [13] = assay: Cytotoxicity against human RXF393 cells; type: cell-based; method in brief: as §1
EKVX [14] = assay: Anticancer activity against human EKVX cells after 48 hrs by sulforhodamine B assay; type: functional; method in brief: as §2
CAKI-1 = assay: Cytotoxicity against human Caki1 cells; type: cell-based; method in brief: as §1
A498 [15] = assay: Anticancer activity against human A498 cells after 48 hrs by sulforhodamine B assay; type: functional; details: A498, 48 h; method in brief: as §2
COLO 205 = assay: Cytotoxicity against human COLO205 cells; type: cell-based; method in brief: as §1
KM12 = assay: Anticancer activity against human KM12 cells after 48 hrs by sulforhodamine B assay; type: functional; details: KM12, 48 h; method in brief: as §2
UO-31 = assay: Anticancer activity against human UO31 cells after 48 hrs by sulforhodamine B assay; type: functional; details: UO-31, 48 h; method in brief: as §3
786-0 = assay: Anticancer activity against human 786-0 cells after 48 hrs by sulforhodamine B assay; type: functional; details: 786-0, 48 h; method in brief: as §2
A549 = assay: Cytotoxicity against human A549 cells; type: cell-based; method in brief: as §1
A498 [16] = assay: Cytotoxicity against human A498 cells; type: cell-based; method in brief: as §1
HOP-62 = assay: Anticancer activity against human HOP62 cells after 48 hrs by sulforhodamine B assay; type: functional; details: HOP-62, 48 h; method in brief: as §2
NCI-H322M = assay: Anticancer activity against human NCI-H322M cells after 48 hrs by sulforhodamine B assay; type: functional; method in brief: as §2
SF-539 = assay: Anticancer activity against human SF539 cells after 48 hrs by sulforhodamine B assay; type: functional; details: SF-539, 48 h; method in brief: as §2
BT-549 = assay: Cytotoxicity against human BT549 cells; type: cell-based; method in brief: as §1
LOX IMVI [17] = assay: Anticancer activity against human LOXIMVI cells after 48 hrs by sulforhodamine B assay; type: functional; method in brief: as §2
MDA-MB-435 = assay: Anticancer activity against human MDA-MB-435 cells after 48 hrs by sulforhodamine B assay; type: functional; details: MDA-MB-435, 48 h; method in brief: as §2
PC-3 = assay: Cytotoxicity against human PC3 cells; type: cell-based; method in brief: as §1
SK-MEL-2 = assay: Anticancer activity against human SK-MEL-2 cells after 48 hrs by sulforhodamine B assay; type: functional; details: SK-MEL-2, 48 h; method in brief: as §2
MDA-MB-468 = assay: Cytotoxicity against human MDA-MB-468 cells; type: cell-based; method in brief: as §1
RXF 393 [18] = assay: Anticancer activity against human RXF393 cells after 48 hrs by sulforhodamine B assay; type: functional; details: RXF 393, 48 h; method in brief: as §2
HCT-116 [19] = assay: Anticancer activity against human HCT116 cells after 48 hrs by sulforhodamine B assay; type: functional; details: HCT-116, 48 h; method in brief: as §2
Malme-3M [20] = assay: Cytotoxicity against human MALME-3M cells; type: cell-based; method in brief: as §1
HT-29 [21] = assay: Anticancer activity against human HT-29 cells after 48 hrs by sulforhodamine B assay; type: functional; details: HT-29, 48 h; method in brief: as §2
RPMI-8226 [22] = assay: Anticancer activity against human RPMI8226 cells after 48 hrs by sulforhodamine B assay; type: functional; details: RPMI-8226, 48 h; method in brief: as §2
U-251 [23] = assay: Anticancer activity against human U251 cells after 48 hrs by sulforhodamine B assay; type: functional; details: U-251, 48 h; method in brief: as §3
SNB-19 = assay: Cytotoxicity against human SNB19 cells; type: cell-based; method in brief: as §4
LOX IMVI [24] = assay: Cytotoxicity against human LOXIMVI cells; type: cell-based; method in brief: as §1
HOP-92 = assay: Cytotoxicity against human HOP92 cells; type: cell-based; method in brief: as §1
UACC-257 = assay: Cytotoxicity against human UACC257 cells; type: cell-based; method in brief: as §4
HL-60(TB) = assay: Cytotoxicity against human HL-60(TB) cells; type: cell-based; method in brief: as §1
NCI-H460 = assay: Cytotoxicity against human NCI-H460 cells; type: cell-based; method in brief: as §1
CCRF-CEM [25] = assay: Anticancer activity against human CCRF-CEM cells after 48 hrs by sulforhodamine B assay; type: functional; method in brief: as §2
HCC 2998 = assay: Cytotoxicity against human HCC2998 cells; type: cell-based; method in brief: as §1
Hs-578T [26] = assay: Cytotoxicity against human Hs578T cells; type: cell-based; method in brief: as §1
HT-29 [27] = assay: Cytotoxicity against human HT-29 cells; type: cell-based; method in brief: as §1
SK-MEL-5 [28] = assay: Anticancer activity against human SK-MEL-5 cells after 48 hrs by sulforhodamine B assay; type: functional; details: SK-MEL-5, 48 h; method in brief: as §2

Oc1ccc(Cc2ccc(O)c(C3CC(c4ccc(Cl)cc4)=NN3)c2)cc1C1CC(c2ccc(Cl)cc2)=NN1 (configuration not stated)
LC50 (MOLT-4): > 100 µM
GI50 (OVCAR-5 [1]): 6.1 µM
LC50 (OVCAR-5 [2]): > 100 µM
GI50 (TK-10): 5.34 µM
GI50 (OVCAR-3 [3]): 2.59 µM
LC50 (T47D): > 100 µM
LC50 (SK-OV-3): > 100 µM
GI50 (Hs-578T [4]): 2.76 µM
LC50 (U-251 [5]): > 100 µM
LC50 (OVCAR-3 [6]): > 100 µM
LC50 (SF-295): > 100 µM
LC50 (EKVX [7]): > 100 µM
LC50 (IGROV-1): > 100 µM
LC50 (CCRF-CEM [8]): > 100 µM
LC50 (SK-MEL-5 [9]): 36.7 µM
LC50 (SF-268): > 100 µM
GI50 (Malme-3M [10]): 5.08 µM
LC50 (HCT-116 [11]): > 100 µM
GI50 (NCI-H522): 2.95 µM
LC50 (RPMI-8226 [12]): > 100 µM
LC50 (HCT-15): > 100 µM
LC50 (RXF 393 [13]): > 100 µM
GI50 (EKVX [14]): 2.77 µM
LC50 (CAKI-1): > 100 µM
GI50 (A498 [15]): 5.37 µM
LC50 (COLO 205): > 100 µM
GI50 (KM12): 3.09 µM
GI50 (UO-31): 3.04 µM
GI50 (786-0): 3.81 µM
LC50 (A549): > 100 µM
LC50 (A498 [16]): > 100 µM
GI50 (HOP-62): 4.16 µM
GI50 (NCI-H322M): 4.17 µM
GI50 (SF-539): 5.82 µM
LC50 (BT-549): > 100 µM
GI50 (LOX IMVI [17]): 1.82 µM
GI50 (MDA-MB-435): 3.21 µM
LC50 (PC-3): > 100 µM
GI50 (SK-MEL-2): 3.23 µM
LC50 (MDA-MB-468): > 100 µM
GI50 (RXF 393 [18]): 3.99 µM
GI50 (HCT-116 [19]): 1.85 µM
LC50 (Malme-3M [20]): > 100 µM
GI50 (HT-29 [21]): 7.25 µM
GI50 (RPMI-8226 [22]): 5.09 µM
GI50 (U-251 [23]): 1.8 µM
LC50 (SNB-19): > 100 µM
LC50 (LOX IMVI [24]): > 100 µM
LC50 (HOP-92): > 100 µM
LC50 (UACC-257): > 100 µM
LC50 (HL-60(TB)): > 100 µM
LC50 (NCI-H460): > 100 µM
GI50 (CCRF-CEM [25]): 1.94 µM
LC50 (HCC 2998): > 100 µM
LC50 (Hs-578T [26]): > 100 µM
LC50 (HT-29 [27]): > 100 µM
GI50 (SK-MEL-5 [28]): 3.36 µM
